# Assay results as given in PMC7009771 (EFSA Journal, 2018).
# “Also recorded” adds a separate entry of the source. Where two headings read alike, the source gives them in different places.
# Tests used:
# [1] = test system: CYP2C19; details: 10 μM (~ […]), pooled human liver microsomes; ref Absorption Systems, 2013a; cited from earlier work
# [2] = test system: hERG ion channel; details: 10 μM; ref AVIVA, 2012; cited from earlier work
# [3] = test system: humans; details: 112 subjects completed, ref Harrison Research Laboratories, 2014a,b; cited from earlier work
# [4] = test system: Balb/c 3T3 cells; details: based on 3T3 NRU test; ref CeeTox, 2013; cited from earlier work
# [5] = in vitro; ref CiToxLab, 2014; cited from earlier work
# [6] = ref Senomyx, 2015, cited from earlier work
# [7] = test system: CD [Crl:CD(SD)] rats; details: 28 days, gavage, rats males and females; ref Charles River (2013); cited from earlier work
# [8] = test system: CD [Crl:CD(SD)] rats; details: 90 days, gavage, rats males and females; ref Charles River (2014); cited from earlier work
# [9] = heated for 24 h at 110°C; ref Senomyx, 2015; cited from earlier work
# [10] = test system: CD [Crl:CD(SD)] rats; experiment: 90-day oral toxicity study in rats; assay type: in vivo
# How it was run: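 Candidate substance given by oral gavage to CD rats of both sexes for 13 weeks at up to 100 mg/kg bw per day, with doses chosen from a 28-day dietary range-finder. Margin of safety derived from the 90-day NOAEL against APET exposure estimates: chronic 3.8 (adult) or 9.5 (child) µg/kg bw per day, and acute 0.076 mg/kg bw for a 3-year-old child.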
# [11] = test system: human peripheral blood lymphocytes (HPBL); details: ref Nucro-Technics (2013b), cited from earlier work; for relative cell growth (RCG) (test vs. solvent control) / relative mitotic index (RMI) (test vs. solvent control): 3-h exposure without S9-mix
# [12] = 24 h at 100°C, ref Senomyx, 2015, cited from earlier work
# [13] = test system: 67 receptor binding assays for G-protein coupled receptors (GPCRs), ion channels, nuclear receptors and transporters; details: significant = ≥ 50% inhibition or stimulation; 67 assays; ref Ricerca, 2012; cited from earlier work
# [14] = test system: Keratinocyte ARE-Reporter Cell Line KeratinoSens; details: in vitro; ref IIVS, 2013; cited from earlier work
# [15] = test system: bone marrow of CD-1 mice; details: ref WIL Research (2013a), cited from earlier work
# [16] = test system: CYP2C19; details: human liver microsomes; ref Absorption Systems, 2013b; cited from earlier work
# [17] = 3-h exposure with S9-mix, 1.3 μg/mL
# [18] = 3-h exposure with S9-mix, 2.5 μg/mL
# [19] = 3-h exposure with S9-mix, 5.0 μg/mL
# [20] = 20-h exposure without S9, 23 μg/mL
# [21] = 20-h exposure without S9, 39 μg/mL
# [22] = 20-h exposure without S9, 65 μg/mL
# [23] = 20-h exposure without S9, 110 μg/mL
smiles,measurement,setting,value
"Cc1ccc(OCC(=O)N(Cc2cccs2)c2ccn[nH]2)cc1 [FL‐no: 16.133, 2‐(4‐methylphenoxy)‐N‐(1H‐pyrazol‐3‐yl)‐N‐(thiophen‐2‐ylmethyl)acetamide]",CYP2C19 inhibition,[1],significant inhibition
same,inhibition of hERG ion channel current,[2],< 10%
same,"skin sensitisation, HRIPT result",[3],negative result
same,phototoxic potential (Panel conclusion),[4],does not anticipate that [FL‐no: 16.133] has a phototoxic potential
same,"skin sensitisation potential, DPRA",[5],may exhibit a skin sensitisation potential
same,Solubility in ethanol,[6]; 95% ethanol,> 308 mM
same,Solubility in water,[6]; pH = 7,0.12 mM
same,Solubility in triacetine,[6],40.47 mM
same,Result: NOEL,[7],NOEL: ≥ 100 mg/kg bw per day
same,Result: NOEL,[8],NOEL: ≥ 100 mg/kg bw per day
same,Dry powder stability,[9],stable
same,Margin of safety,"[10]; Adult, 90-day NOAEL 100 mg/kg bw per day vs chronic APET 3.8 μg/kg bw per day","26,300"
same,Margin of safety,"[10]; Child, 90-day NOAEL 100 mg/kg bw per day vs chronic APET 9.5 μg/kg bw per day","10,500"
same,"MoE, acute exposure","[10]; children, 90-day NOAEL vs maximum acute dietary exposure about 0.08 mg/kg bw","more than 1,000"
same,relative cell growth (RCG),[11]; [17],109%
same,relative mitotic index (RMI),[11]; [17],61%
same,relative cell growth (RCG),[11]; [18],100%
same,relative mitotic index (RMI),[11]; [18],55%
same,relative cell growth (RCG),[11]; [19],121%
same,relative mitotic index (RMI),[11]; [19],45%
same,relative cell growth (RCG),"[11]; 3-h exposure with S9-mix, 10 μg/mL",130%
same,relative cell growth (RCG),"[11]; 3-h exposure with S9-mix, 20 μg/mL",97%
same,relative cell growth (RCG),"[11]; 3-h exposure with S9-mix, 40 μg/mL",84%
same,relative cell growth (RCG),"[11]; 3-h exposure with S9-mix, 80 μg/mL",60%
same,relative cell growth (RCG),"[11]; 3-h exposure with S9-mix, 160 μg/mL",11%
same,relative cell growth (RCG) (test vs. solvent control),[11]; 35 μg/mL,108%
same,relative mitotic index (RMI) (test vs. solvent control),[11]; 35 μg/mL,102%
same,relative cell growth (RCG) (test vs. solvent control),[11]; 58 μg/mL,93%
same,relative mitotic index (RMI) (test vs. solvent control),[11]; 58 μg/mL,88%
same,relative cell growth (RCG) (test vs. solvent control),[11]; 97 μg/mL,98%
same,relative mitotic index (RMI) (test vs. solvent control),[11]; 97 μg/mL,110%
same,relative cell growth (RCG) (test vs. solvent control),[11]; 160 μg/mL,60%
same,relative mitotic index (RMI) (test vs. solvent control),[11]; 160 μg/mL,48%
same,relative cell growth (RCG) (test vs. solvent control),[11]; 270 μg/mL,18%
same,relative cell growth (RCG),[11]; [20],100%
same,relative mitotic index (RMI),[11]; [20],106%
same,relative cell growth (RCG),[11]; [21],97%
same,relative mitotic index (RMI),[11]; [21],82%
same,relative cell growth (RCG),[11]; [22],60%
same,relative mitotic index (RMI),[11]; [22],57%
same,relative cell growth (RCG),[11]; [23],56%
same,relative mitotic index (RMI),[11]; [23],0%
same,relative cell growth (RCG),"[11]; 20-h exposure without S9, 180 μg/mL",19%
same,percentage remaining,[12]; aqueous citric buffer pH 2.8,90.1%
same,percentage remaining,[12]; aqueous citric buffer pH 4.0,97.2%
same,percentage remaining,[12]; phosphoric acid buffer pH 7.1,83.5%
same,responses in lead profiling receptor screen,[13],No significant responses
same,"skin sensitisation potential, KeratinoSens Assay",[14],may exhibit a skin sensitisation potential
same,ratio PCEs/TE (bone marrow toxicity) vs vehicle control,"[15]; CD-1 mice, 1,000-2,000 mg/kg bw per day",No decrease
same,Micronucleus assay result (incidence of MNPCEs),"[15]; CD-1 mice, gavage, 1,000, 1,500 and 2,000 mg/kg bw per day, three consecutive days",No statistically significant increases; also recorded: Negative
same,clinical signs of toxicity,"[15]; CD-1 mice, gavage, up to 2,000 mg/kg bw per day",No clinical signs of toxicity
same,time-dependent inhibition of CYP2C19,[16],No evidence of time‐dependent CYP inhibition
